Screening data deposited in PubChem by several laboratories.
Beta apoptosis: blocks beta cell apoptosis. 0.8% of 300,000 active. INS-1E cytokine-induced death, ATP luminescence, 48 h; percent of positive-control rescue, neutral wells zero. AID 435005. protection from apoptosis, % (no concentration beside the values);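 active = Every replicate reaches about 75%, or at least half do and their mean reaches it too, limit read from the data; inconclusive = At least half of replicates reach the limit but their mean does not; inactive = Under half of replicates reach the limit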;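 also: higher means more ATP so stronger rescue from cytokine killing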
CSC inhib: blocks cancer stem cells; cancer stem cell-like cells viability, luminescence; inhibition, % at 7.5 µM; 1.1% of 300,000 active; in the data active = inhibition above about 75%; inconclusive = no clear call, values can overlap the other calls; tested in HMLE shEcad cells
Mdm2 MdmX PPI: inhibitors of human Mdm2/MdmX interaction. O15151+Q00987. SaOS-2 split-luciferase Mdm2/MdmX complementation, luminescence. inhibition, % at 8 µM. 3% of 330,000 active. AID 485346;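 active = inhibition of at least 50% at 8 µM in the primary screen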
SKKanGAS inh: inhibitors of SKKanGAS S. pyogenes growth in kanamycin (SK-promoter or general growth effect); BacTiter-Glo, 6 h; inhibition, % at 7.5 µM; 1.3% of 300,000 active;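 active = mean replicate score, as percent of positive control median, at least 50; inconclusive = mean below 50 but one replicate at or above 50; inactive = mean and every replicate below 50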;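 also: strain carries kanamycin resistance gene driven by streptokinase promoter and grows in 40 µg/ml kanamycin; loss of luminescence reflects streptokinase promoter inhibition or plain growth inhibition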
Calb FLC: C. albicans growth modulation with fluconazole. AID 1979. 0.57% of 300,000 active. growth inhibition, % (no concentration beside the values). C. albicans CaCi-2 (fluconazole-resistant clinical isolate) + fluconazole, Alamar Blue growth, 48 h;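 active = growth inhibition above about 58% in most replicates, limit read from the data, passing the limit was not always enough; inconclusive = exactly half the replicates above a set limit; inactive = most replicates below a set limit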;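 also: all wells also contain fluconazole at 8 µg/ml as a sub-toxic cotreatment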
T cruzi repl: blocks replication of Trypanosoma cruzi. T. cruzi beta-gal in NIH3T3, luminescence, 90 h. inhibition, % (concentration not given with the values). 1.4% of 300,000 active. AID 1885;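 active = mean inhibition across valid replicates above about 55%, limit read from the data; inconclusive = mean below that limit but half or more replicates reach it; inactive = mean below it, under half of replicates reach it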;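 also: signal also drops with host cell toxicity which is not excluded here; higher percent means less beta-gal luminescence so fewer parasites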
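Incubation – ≥90 h infection period, 3 h prior cell attachment · System – NIH/3T3 fibroblasts plus reporter T. cruzi · Doses – compound pinned at 50 nL/well, DMSO · Read-out basis – percent inhibition of parasite-derived β-gal signal · Signal – luminescent β-galactosidase signal after 60 min lysis · Also added – 5000 T. cruzi trypomastigotes/well · Medium – Low-serum DMEM with 2% FBS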
Mdm2 MdmX conf: human Mdm2/MdmX binding inhibition, confirmed; shares compounds with Mdm2 MdmX PPI; AID 489028; inhibition, % at 8 µM; 55% of 10,000 active; luminescent assay; in the data active = inhibition above about 40%
Full FLuc ctr: inhibits full-length luciferase, flagging false Mdm2/MdmX hits | SaOS-2 full-length luciferase counterscreen, luminescence | AID 504607 | inhibition, % at 8 µM | shares compounds with Mdm2 MdmX PPI | 77% of 6,200 active;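 active = mean inhibition at 8 µM reaching about 37%, which flags the compound as non-specific, limit read from the data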;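 also: p53-null SaOS-2 cells with luciferase driven by a doxycycline-inducible promoter; compound on cells about two nights before reading with doxycycline added after day one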
Numbers stand for hits; i = inactive; ? = inconclusive; nt = no result given. Only some compounds are listed: those with a hit (about 5.7% of all), similar ones and a draw of the others.

SMILES | Beta apoptosis | CSC inhib | Mdm2 MdmX PPI | SKKanGAS inh | Calb FLC | T cruzi repl | Mdm2 MdmX conf | Full FLuc ctr
Cc1ccccc1C(=O)NC1CCN(CC(=O)Nc2ccccc2Cl)CC1 | i | i | i | i | i | i | nt | nt
CCOc1ccccc1CNC(=O)c1cc2oc3ccccc3c2n1CC | i | i | 93 | i | i | i | 89 | i
CCC(CO)Oc1cc(NCc2ccc(F)cc2)c2ncn(C(C)C)c2c1 (configuration not stated) | i | nt | i | nt | nt | nt | nt | nt
CC(C)OP(=O)(c1ccc(N(C)C)cc1)C(O)c1ccc(C(C)C)cc1 (configuration not stated) | i | i | i | i | i | i | nt | nt
C=CCNC(=S)NNC(=O)c1ccc(OCCCC)cc1 | i | i | i | i | ? | i | nt | nt
O=C(N/N=C/c1cc(Br)cs1)c1ccc2c(c1)OCCO2 | i | ? | i | i | i | i | nt | nt
CC(C)(C)c1ccc(Cn2c(=O)cnc3ccccc32)cc1 | i | i | 71.5 | i | i | i | 77.3 | i
CC(C)C(=O)Nc1ccc(C(=O)NNC(=S)NC(=O)c2ccccc2[N+](=O)[O-])cc1 | i | nt | i | i | i | i | nt | nt
CCCOc1ccc(C(=O)NNC(=S)NC(=O)c2cccs2)cc1 | i | i | 60 | 74 | 93 | i | i | nt
CN1C(=O)N(C)C2(c3ccccc3)NC(=O)NC12c1ccccc1 (configuration not stated) | i | i | i | i | i | i | nt | nt
O=C(/C=C/NNC(=O)c1ccccc1O)c1ccccc1 | i | i | 57 | i | i | i | i | nt
COc1ccc2c(CC(=O)OCC(=O)Nc3cccc(C)c3)coc2c1 | nt | nt | i | nt | nt | nt | nt | nt
CC(C)(C)c1cc(NC(=O)CCl)n(-c2ccccc2)n1 | i | i | 79 | i | i | i | 58 | i
CCCN1CCN(CCCNC(=O)c2cc3c(s2)-c2c(C)cccc2OC3)CC1 | i | i | 62 | i | i | i | i | nt
CC(=O)C(C(c1ccccc1)c1c[nH]c2ccccc12)[N+](=O)[O-] (configuration not stated) | i | i | 53 | i | i | i | 61 | 57
CCOC(=O)N1CCN(Cc2nc3ccc([N+](=O)[O-])cc3c(=O)n2-c2ccccc2F)CC1 | i | i | 52.4 | i | i | i | 41.0 | 75.3
Cc1ccsc1C(=O)OCC(=O)NC1CCCC(C)C1C (configuration not stated) | i | i | i | nt | nt | nt | nt | nt
Cc1cccc(NC(=O)c2ccc(COc3ccccc3)o2)n1 | i | i | i | i | i | i | nt | nt
CCOc1ccc(S(=O)(=O)N2CCCCC2)cc1NC(=O)Cc1cccs1 | i | i | i | i | i | i | nt | nt
O=C(CCl)Nc1cn(-c2ccccc2)nc1-c1ccccc1 | i | i | 75 | i | i | i | i | i
COCCC(=O)N1CCC(Oc2ccc(C(=O)NC3CCOC(C)(C)C3)cc2)CC1 (configuration not stated) | i | i | i | i | i | i | nt | nt
O=C(O)/C=C/C(=O)c1ccc2c(c1)CCc1ccccc1-2 | i | i | 66.9 | i | i | i | i | nt
CNC(=O)c1c(O)c2cccc3c2n(c1=O)CC3 | i | i | 75.4 | i | i | i | 54.5 | i
COc1ccc2c(C#CCCO)c(-c3ccc(S(C)(=O)=O)cc3)sc2c1 | i | i | i | nt | nt | nt | nt | nt
CN1C(=O)Nc2cccc3cccc1c23 | i | i | 51.7 | i | i | i | i | nt
SMILES | Beta apoptosis | CSC inhib | Mdm2 MdmX PPI | SKKanGAS inh | Calb FLC | T cruzi repl | Mdm2 MdmX conf | Full FLuc ctr
COc1ccc(Nc2nnc(SC(C(=O)Nc3cc(C)ccc3C)c3ccccc3)s2)cc1 (configuration not stated) | i | i | 84 | i | ? | i | i | nt
CCCc1cc(C(=O)N/N=C/c2ccc(CC)s2)c2ccccc2n1 | i | nt | 63 | i | i | i | 65 | 40
COc1ccc(NC(=O)C#Cc2ccccc2)cc1OC | i | i | 57 | i | i | i | i | nt
COc1ccc(N2CCN(C(=O)c3ccc(NC(=O)C4=CSCCO4)cc3)CC2)cc1 | nt | i | i | i | i | i | nt | nt
CCN(CC)C(=O)c1ccc(NS(=O)(=O)c2ccc3[nH]c(=O)[nH]c3c2)cc1 | i | i | i | i | i | i | nt | nt
O=Cc1ccccc1OCCOc1ccccc1C=O | i | i | 51 | i | i | i | 43 | 91
COc1ccc(NC(=O)Nc2cccc3c2O[C@H](CN(C)Cc2ccc(-c4ccccc4)cc2)[C@@H](C)CN([C@H](C)CO)C3=O)cc1 | i | i | 91 | nt | nt | nt | 63 | i
COC(=O)[C@@]1(Cc2ccc(OC)cc2)[C@@H]2C(=CC(=O)[C@H]2CC(=O)C(=O)N(C)C)CN1C(=O)c1ccccc1 | i | i | i | nt | nt | nt | nt | nt
CCCCC(=O)/C=C/n1c(=S)oc2ccccc21 | i | i | 100 | i | i | i | i | nt
CC1(C)C(=O)Nc2ccccc2N1C(=O)COC(=O)CNS(=O)(=O)c1ccc(F)c(F)c1F | i | nt | i | nt | nt | nt | nt | nt
COc1ccc(CNC(=O)COC(=O)c2ccccc2OCC(=O)Nc2ccc(SC(F)F)cc2)cc1 | i | i | 99 | i | i | i | i | nt
Cc1cccc(NC(=O)CSc2nc(C)c(CC(=O)c3ccc(Br)cc3)c(C)c2C#N)c1C | ? | i | 100 | i | i | i | i | nt
Cc1ccc(C)c(NC(=O)C(OC(=O)c2ccc(NC(=O)CC#N)cc2)c2ccccc2)c1 (configuration not stated) | nt | i | i | i | i | i | nt | nt
CCN(CC)CCNc1cc(C)nc2c1C(=O)C(=O)C=C2N1CCCCC1 | i | i | 65 | i | i | 60 | 67 | i
COC(=O)c1ccc(-c2csc(NC(=O)c3ccc(S(=O)(=O)N4CCc5ccccc5C4)cc3)n2)cc1 | i | nt | 50.7 | i | i | i | i | nt
CCN(CC)c1ccc(/C=N/Nc2nc3ccccc3[nH]2)c(O)c1 | 122.1 | 101.1 | 58.5 | 94.1 | 98.0 | 59.0 | 74.2 | 39.6
Cc1onc(-c2ccccc2Cl)c1C(=O)Nc1cccc(S(=O)(=O)NC2=NCCC2)c1 | i | i | i | i | i | i | nt | nt
CC(=O)c1cccc(NC(=O)c2cc(=O)[nH]c3ccc(S(=O)(=O)N4CCOCC4)cc23)c1 | i | i | i | nt | nt | nt | nt | nt
COc1ccc(-c2c([C@H]3[C@H]4C=CC[C@@H](C)[C@@H]4C(=O)N3Cc3ccccc3)ccc3ccccc23)cc1 | 107 | i | 69 | i | i | i | i | nt
CCNc1nc(Oc2ccc(Cl)cc2Cl)cc(C(F)(F)F)n1 | i | i | i | i | i | i | nt | nt
CC(=O)c1cccc(NC(=O)c2c(-c3c(F)cccc3Cl)noc2C)c1 | i | i | i | nt | nt | nt | nt | nt
O=C1/C(=C\c2ccccc2)SC(=S)N1CCC(=O)N1CCCCC1CCO (configuration not stated) | i | i | 72 | i | i | i | i | nt
